Bioassay records deposited in PubChem BioAssay by several laboratories.
EBI2 block: EBI2 (human) antagonism. EBI2 beta-arrestin recruitment, luminescence, 7a,25-OHC stimulated. AID 651636. actives 0.81% (n = 360,000). inhibition, % at 5 µM; in the data active means inhibition above about 38%;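 further: enzyme fragment complementation signal reports receptor beta-arrestin coupling in cells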
CCR6 antagonist: antagonists of human CCR6 receptor. P51684. CHO-K1 CCR6 PathHunter beta-arrestin, luminescence, CCL20-stimulated. inhibition, % at 20 µM. actives 0.49% (n = 340,000);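 active means compounds whose inhibition of the agonist-driven luminescence signal at 20 µM reaches about 50%, limit read from the data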;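 further: cells stimulated with CCL20 at 14 nM final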
APJ ag: APJ receptor agonism; actives 0.11% (n = 330,000); activation, % at 20 µM; CHO-K1 APJ PathHunter beta-arrestin, luminescence; 0% DMSO wells, 100% apelin; P35414;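 active means activation more than six SD over the plate average, tested at 20 µM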
Target sequence (P35414 whole entry, looked up): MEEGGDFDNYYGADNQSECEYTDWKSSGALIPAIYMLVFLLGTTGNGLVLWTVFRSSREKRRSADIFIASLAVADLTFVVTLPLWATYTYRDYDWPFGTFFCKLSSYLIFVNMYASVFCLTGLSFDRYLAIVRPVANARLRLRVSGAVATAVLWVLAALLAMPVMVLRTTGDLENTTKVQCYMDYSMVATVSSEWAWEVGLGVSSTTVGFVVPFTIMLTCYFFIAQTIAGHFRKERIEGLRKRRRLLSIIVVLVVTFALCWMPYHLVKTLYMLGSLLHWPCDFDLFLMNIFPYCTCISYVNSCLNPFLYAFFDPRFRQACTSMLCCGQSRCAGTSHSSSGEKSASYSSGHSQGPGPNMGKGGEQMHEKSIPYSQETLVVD
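Incubation: overnight seeding, 90 min compound at 25 °C, 1 h detection; test system: PathHunter CHO-K1 APJ (AGTRL-1) beta-arrestin reporter cells; amount: 1000 cells/well; doses: one dose, 20 µM compound, 1% DMSO; measured by: beta-gal luminescence; measure: agonist-driven arrestin binding to APJ; benchmarks: negative DMSO alone, positive Apelin-13 at 10 nM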
CXCR6 inh: blocks human CXCR6 beta-arrestin recruitment; O00574; CHO-K1 PathHunter CXCR6 beta-arrestin, luminescence; inhibition, % at 20 µM; actives 0.36% (n = 360,000); AID 602244; in the data active means inhibition above about 34%, passing the limit was not always enough;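 further: antagonist mode with CXCL16 agonist at 10 nM final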
GAA850 FXN act: increases GAA850 frataxin promoter reporter activity. HEK293 lucGAA850 FXN promoter luciferase reporter, 24 h; percent of 10 µM SAHA response. activation, % at 6 µM. actives 0.56% (n = 360,000). AID 540364;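 active means activation above the average of all compounds screened plus 3 SD, cutoff fixed separately per campaign, cut at about 7.5% in these data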
APJ antagonist: antagonists of human APJ apelin receptor. P35414. actives 0.32% (n = 330,000). CHO-K1 APJ beta-arrestin complementation, luminescence. inhibition, % at 20 µM;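 active means inhibition above about 40% at 20 µM, limit read from the data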;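 further: cells challenged with 10 nM apelin-13 agonist together with compound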
EBI2 conf: confirmation of human EBI2 receptor antagonists | shares compounds with EBI2 block | EBI2 beta-arrestin luminescence, 7a,25-OHC antagonism | inhibition, % at 5 µM | actives 29% (n = 2,400) | AID 651997;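 active means inhibition of at least 50%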
EBI2 agonist: EBI2 agonism counter-screen | activation, % at 5 µM | shares compounds with EBI2 block | 2,400 tested, under 10 active | AID 652000 | EBI2-expressing cells, agonist mode, luminescence, 60 min; 0% vehicle, 100% 7α,25-dihydroxycholesterol control;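 active means activation of at least 50%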
bGal counter: beta-galactosidase inhibition counter-screen. AID 652176. inhibition, % at 5 µM. purified beta-galactosidase, luminescent Galacton Star, 15 min. actives 1% (n = 2,400). shares compounds with EBI2 block;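 active means replicate-average signal at least 3 plate SD below neutral wells, shown as high inhibition, flagging enzyme-inhibiting false positives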;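 further: higher means stronger loss of beta-gal luminescence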
Each line names hits and unclear results; the compound was inactive in the other large screens (follow-up assays come after a bar, where shown). Rows were chosen to be rich in hits. Some 2% of all compounds tested hit in one or more screens of this group.

Oc1ccc(CN2CCCCC2)c2cccnc12	none
CCOC(=O)[C@]12CCCC=C1N(Cc1ccccc1)C(=O)[C@H](CC(=O)NCc1ccc(C)o1)C2	none (no result: CCR6 antagonist, APJ ag, CXCR6 inh, GAA850 FXN act, APJ antagonist)
O=C(COC(=O)COc1ccc(Cl)cc1Cl)NC1CCS(=O)(=O)C1 (centres undefined)	none
Oc1cccc2c(NC(=S)Nc3ccc(OC(F)F)cc3)cccc12	EBI2 block 45 | EBI2 conf inactive | EBI2 agonist inactive | bGal counter inactive
O=C1OCC(CO)(CO)N=C1NNc1ccccc1[N+](=O)[O-]	none
COc1ccccc1N1CCN(C(=O)c2cc(=O)c3ccc(C)cc3o2)CC1	none
O=C(Nc1ccc(F)cc1)C(c1ccnc2ccccc12)N1CCN(C(=O)c2ccco2)CC1 (centres undefined)	none (no result: CCR6 antagonist, APJ ag, CXCR6 inh, GAA850 FXN act, APJ antagonist)
Cn1c(=NC(=O)C2CCN(S(=O)(=O)c3cccs3)CC2)sc2ccccc21	EBI2 block 57 | EBI2 conf inactive | EBI2 agonist inactive | bGal counter inactive
COc1cc(NC(=O)c2cc3nc(C4CC4)cc(C(F)(F)F)n3n2)c(OC)cc1Cl	EBI2 block 38 | EBI2 conf inactive | EBI2 agonist inactive | bGal counter inactive
O=c1c2oc3ccccc3c2ncn1Cc1cccc(Cl)c1	EBI2 block 48 | EBI2 conf inactive | EBI2 agonist inactive | bGal counter inactive
C[C@H](O)[C@@H]1C(=O)N2CCc3c([nH]c4ccccc34)[C@@H]2C[C@@H]1N(C)Cc1ccc2c(c1)OCO2	none (no result: CCR6 antagonist, APJ ag, APJ antagonist)
O=C1C=C(c2cc3ccccc3s2)C[C@@H](c2ccc(F)cc2)C1	EBI2 block 52.7 | EBI2 conf inactive | EBI2 agonist inactive | bGal counter inactive
COc1ccc(N2CCN(C(=O)c3cc(=O)c4cc(C)ccc4o3)CC2)cc1	EBI2 block 92 | EBI2 conf 82 | EBI2 agonist inactive | bGal counter inactive
O=[N+]([O-])c1ccccc1Nc1cccnc1	none
Cc1nnsc1S(=O)c1ccc(Cl)cc1 (centres undefined)	none
O=C1C=C(c2cc(C(F)(F)F)cc(C(F)(F)F)c2)C[C@@H](c2ccc(Cl)cc2)C1	EBI2 block 59.9 | EBI2 conf inactive | EBI2 agonist inactive | bGal counter inactive
O=C(O)C1C2CCC1C(O)C2 (centres undefined)	none (no result: CCR6 antagonist, APJ ag, APJ antagonist)
COc1ccc(NC(=O)/C(C#N)=C/c2c(C)nn(-c3ccc(F)cc3)c2Cl)cc1OC	EBI2 block 70 | EBI2 conf 53 | EBI2 agonist inactive | bGal counter inactive
O=C(Nc1cccc(OC(F)(F)F)c1)c1ccc(-c2cccnc2)c2ccoc12	EBI2 block 37.5 (no result: CCR6 antagonist, APJ ag, APJ antagonist) | EBI2 conf inactive | EBI2 agonist inactive | bGal counter inactive
O=C(COC(=O)CCNS(=O)(=O)c1cccs1)Nc1ccccc1	none
COc1cc2cc(C(c3nnnn3C3CCCC3)N(C)C3CCCCC3)c(=O)[nH]c2cc1OC (centres undefined)	EBI2 block 58 | EBI2 conf 54 | EBI2 agonist inactive | bGal counter inactive
COc1ccc(-c2cc(-c3ccc(Br)cc3)nc3ncnn23)cc1OC	EBI2 block 60.0 | EBI2 conf inactive | EBI2 agonist inactive | bGal counter inactive
O=S(=O)(O)c1cc(Cl)cc(N=Nc2ccc(O)cc2O)c1O	none (no result: APJ ag, APJ antagonist)
CN(C)c1ccc(C=C2SC(=S)NC2=O)cc1	none (no result: APJ ag, APJ antagonist)
CCN(CC(=O)NCc1ccc(Cl)cc1)C(=O)c1ccc2cc(OC)ccc2c1	EBI2 block 68.3 | EBI2 conf 52.5 | EBI2 agonist inactive | bGal counter inactive
O=C(O)c1ccc(CN2C(=O)c3cccc4c([N+](=O)[O-])ccc(c34)C2=O)cc1	none (no result: APJ ag, APJ antagonist)
C=C(C)[C@@H]1CC[C@]2(C(=O)O)CC[C@]3(C)[C@H](CC[C@@H]4[C@@]5(C)CC[C@H](O)C(C)(C)[C@@H]5CC[C@]43C)[C@@H]12	none
COc1cc(/C=c2\sc3n(c2=O)C(c2ccccc2)C(c2ccccc2)=NN=3)ccc1O (centres undefined)	EBI2 block 49.5 | EBI2 conf inactive | EBI2 agonist inactive | bGal counter inactive
O=C(Cc1ccsc1)NNC(=O)c1ccccc1O	none
COc1ccc(C2=NN(C(=O)CSc3cn(C)c4ccccc34)C(c3ccc(OC)cc3)C2)cc1 (centres undefined)	EBI2 block 84 | EBI2 conf 65 | EBI2 agonist inactive | bGal counter inactive
Cc1onc(-c2ccccc2)c1C(=O)OCC(=O)N1CCCCC1	none (no result: CCR6 antagonist, APJ ag, APJ antagonist)
COc1cc2cc(C(c3nnnn3C3CCCCC3)N(C)C3CCCCC3)c(=O)[nH]c2cc1OC (centres undefined)	EBI2 block 36 | EBI2 conf inactive | EBI2 agonist inactive | bGal counter inactive
Clc1ccc(OCCSc2ncccn2)cc1	none
COCCNC(=O)Cn1c(=O)n(Cc2ccc(C(=O)NCc3ccco3)cc2)c(=O)c2ccccc21	none
Cc1cccc(N(CC(=O)N/N=C/c2ccc(C(=O)O)cc2)S(=O)(=O)c2ccccc2)c1C	none
O=C(NCCc1c[nH]c2ccccc12)C(=O)NCC(c1ccco1)N1CCN(c2ccccc2)CC1 (centres undefined)	EBI2 block 36.5 | EBI2 conf inactive | EBI2 agonist inactive | bGal counter inactive
COc1ccc(N2CCN(C(=O)c3cc(=O)c4cc(C)cc(C)c4o3)CC2)cc1	EBI2 block 80 | EBI2 conf 84 | EBI2 agonist inactive | bGal counter inactive
Cc1ccc(NC(=O)c2ccc(OCc3c(C)noc3C)cc2)cc1C	EBI2 block 53 | EBI2 conf inactive | EBI2 agonist inactive | bGal counter inactive
Cc1nn(C)cc1CN(C)C(=O)C1CCC(=O)N(CCc2cccc(F)c2)C1 (centres undefined)	none (no result: CCR6 antagonist, APJ ag, APJ antagonist)
CCN(CC(=O)NCc1ccc(Cl)cc1)C(=O)/C=C/c1ccccc1	EBI2 block 76.2 | EBI2 conf inactive | EBI2 agonist inactive | bGal counter inactive
